Active and inactive are the calls of the source. The rule behind the calls is not given here.
Legend:
P19 [1] = assay: Cytotoxicity against undifferentiated mouse P19 cells assessed as mitochondrial membrane potential at 1 uM after 24 hrs by TMRF dye based fluorescence assay relative to control; assay type: functional
Procedure, shortened: (§1)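 Undifferentiated (P19SCs) or differentiated (P19dCs) P19 cells incubated 24 or 72 h with 1 or 100 µM. Mitochondrial membrane potential and mitochondrial superoxide levels measured and expressed relative to untreated control. Means ± SD from 4 independent measurements, at least 4 repeats each. Significance at p<0.05.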

P19 [2] = assay: Cytotoxicity against undifferentiated mouse P19 cells assessed as mitochondrial superoxide anion level at 100 uM after 72 hrs by MitoSox dye based fluorescence assay relative to control; assay type: functional; procedure, shortened: as §1
P19 [3] = assay: Cytotoxicity against undifferentiated mouse P19 cells assessed as metabolic activity at 1 to 100 uM after 48 hrs by resazurin assay relative to control; assay type: functional
Procedure, shortened: (§2)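 Metabolic activity by resazurin reduction in undifferentiated (P19SCs) or differentiated (P19dCs) P19 cells. Exposure to 1, 10 or 100 µM for 24, 48 or 72 h. Read-out relative to untreated control. Significance vs control at p<0.05.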

P19 [4] = assay: Cytotoxicity against undifferentiated mouse P19 cells assessed as mitochondrial superoxide anion level at 1 uM after 24 hrs by MitoSox dye based fluorescence assay relative to control; assay type: functional; procedure, shortened: as §1
P19 [5] = assay: Cytotoxicity against differentiated mouse P19 cells assessed as metabolic activity at 1 to 100 uM after 24 hrs by resazurin assay relative to control; assay type: functional; procedure, shortened: as §2
P19 [6] = assay: Cytotoxicity against differentiated mouse P19 cells assessed as mitochondrial superoxide anion level at 1 uM after 24 hrs by MitoSox dye based fluorescence assay relative to control; assay type: functional; procedure, shortened: as §1
P19 [7] = assay: Cytotoxicity against differentiated mouse P19 cells assessed as mitochondrial membrane potential at 100 uM after 72 hrs by TMRF dye based fluorescence assay relative to control; assay type: functional; procedure, shortened: as §1
P19 [8] = assay: Cytotoxicity against differentiated mouse P19 cells assessed as mitochondrial superoxide anion level at 100 uM after 72 hrs by MitoSox dye based fluorescence assay relative to control; assay type: functional; procedure, shortened: as §1
P19 [9] = assay: Cytotoxicity against undifferentiated mouse P19 cells assessed as mitochondrial superoxide anion level at 1 uM after 72 hrs by MitoSox dye based fluorescence assay relative to control; assay type: functional; procedure, shortened: as §1
P19 [10] = assay: Cytotoxicity against undifferentiated mouse P19 cells assessed as metabolic activity at 1 to 100 uM after 24 hrs by resazurin assay relative to control; assay type: functional; procedure, shortened: as §2
P19 [11] = assay: Cytotoxicity against undifferentiated mouse P19 cells assessed as cell mass at 1 to 100 uM after 24 hrs by SRB assay relative to control; assay type: functional
Procedure, shortened: (§3)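 Cell mass by SRB assay in P19 cells (CRL-1825), either undifferentiated (P19SCs) or differentiated (P19dCs). Cells exposed to 1, 10 or 100 µM for 24, 48 or 72 h. Values expressed relative to untreated control. Means ± SD from at least 4 independent measurements, 6 repeats each. Significance vs control at p<0.05.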

P19 [12] = assay: Cytotoxicity against differentiated mouse P19 cells assessed as mitochondrial superoxide anion level at 100 uM after 24 hrs by MitoSox dye based fluorescence assay relative to control; assay type: functional; procedure, shortened: as §1
P19 [13] = assay: Cytotoxicity against differentiated mouse P19 cells assessed as cell mass at 1 to 100 uM after 48 hrs by SRB assay relative to control; assay type: functional; procedure, shortened: as §3
P19 [14] = assay: Cytotoxicity against undifferentiated mouse P19 cells assessed as cell mass at 1 to 100 uM after 48 hrs by SRB assay relative to control; assay type: functional; procedure, shortened: as §3
P19 [15] = assay: Cytotoxicity against differentiated mouse P19 cells assessed as cell mass at 1 to 100 uM after 24 hrs by SRB assay relative to control; assay type: functional; procedure, shortened: as §3
P19 [16] = assay: Cytotoxicity against differentiated mouse P19 cells assessed as mitochondrial membrane potential at 1 uM after 72 hrs by TMRF dye based fluorescence assay relative to control; assay type: functional; procedure, shortened: as §1
P19 [17] = assay: Cytotoxicity against undifferentiated mouse P19 cells assessed as mitochondrial superoxide anion level at 100 uM after 24 hrs by MitoSox dye based fluorescence assay relative to control; assay type: functional; procedure, shortened: as §1
P19 [18] = assay: Cytotoxicity against differentiated mouse P19 cells assessed as metabolic activity at 1 to 100 uM after 72 hrs by resazurin assay relative to control; assay type: functional; procedure, shortened: as §2
P19 [19] = assay: Cytotoxicity against differentiated mouse P19 cells assessed as metabolic activity at 1 to 100 uM after 48 hrs by resazurin assay relative to control; assay type: functional; procedure, shortened: as §2
P19 [20] = assay: Cytotoxicity against undifferentiated mouse P19 cells assessed as cell mass at 1 to 100 uM after 72 hrs by SRB assay relative to control; assay type: functional; procedure, shortened: as §3
P19 [21] = assay: Cytotoxicity against undifferentiated mouse P19 cells assessed as mitochondrial membrane potential at 100 uM after 24 hrs by TMRF dye based fluorescence assay relative to control; assay type: functional; procedure, shortened: as §1
P19 [22] = assay: Cytotoxicity against undifferentiated mouse P19 cells assessed as metabolic activity at 1 to 100 uM after 72 hrs by resazurin assay relative to control; assay type: functional; procedure, shortened: as §2
P19 [23] = assay: Cytotoxicity against differentiated mouse P19 cells assessed as mitochondrial membrane potential at 1 uM after 24 hrs by TMRF dye based fluorescence assay relative to control; assay type: functional; procedure, shortened: as §1
P19 [24] = assay: Cytotoxicity against differentiated mouse P19 cells assessed as mitochondrial membrane potential at 100 uM after 24 hrs by TMRF dye based fluorescence assay relative to control; assay type: functional; procedure, shortened: as §1
P19 [25] = assay: Cytotoxicity against differentiated mouse P19 cells assessed as cell mass at 1 to 100 uM after 72 hrs by SRB assay relative to control; assay type: functional; procedure, shortened: as §3
P19 [26] = assay: Cytotoxicity against differentiated mouse P19 cells assessed as mitochondrial superoxide anion level at 1 uM after 72 hrs by MitoSox dye based fluorescence assay relative to control; assay type: functional; procedure, shortened: as §1
P19 [27] = assay: Cytotoxicity against undifferentiated mouse P19 cells assessed as mitochondrial membrane potential at 100 uM after 72 hrs by TMRF dye based fluorescence assay relative to control; assay type: functional; procedure, shortened: as §1
P19 [28] = assay: Cytotoxicity against undifferentiated mouse P19 cells assessed as mitochondrial membrane potential at 1 uM after 72 hrs by TMRF dye based fluorescence assay relative to control; assay type: functional; procedure, shortened: as §1
[29] = molecular target: T1, Hexokinase-2 (Mus musculus) (UniProt O08528); assay: Inhibition of HK2 isolated from mouse undifferentiated P19 cell lysates at […] using [U-14C]-labeled glucose as substrate in presence of ATP and NADP by G6PD enzyme coupled spectrophotometric assay
T1 sequence (whole entry): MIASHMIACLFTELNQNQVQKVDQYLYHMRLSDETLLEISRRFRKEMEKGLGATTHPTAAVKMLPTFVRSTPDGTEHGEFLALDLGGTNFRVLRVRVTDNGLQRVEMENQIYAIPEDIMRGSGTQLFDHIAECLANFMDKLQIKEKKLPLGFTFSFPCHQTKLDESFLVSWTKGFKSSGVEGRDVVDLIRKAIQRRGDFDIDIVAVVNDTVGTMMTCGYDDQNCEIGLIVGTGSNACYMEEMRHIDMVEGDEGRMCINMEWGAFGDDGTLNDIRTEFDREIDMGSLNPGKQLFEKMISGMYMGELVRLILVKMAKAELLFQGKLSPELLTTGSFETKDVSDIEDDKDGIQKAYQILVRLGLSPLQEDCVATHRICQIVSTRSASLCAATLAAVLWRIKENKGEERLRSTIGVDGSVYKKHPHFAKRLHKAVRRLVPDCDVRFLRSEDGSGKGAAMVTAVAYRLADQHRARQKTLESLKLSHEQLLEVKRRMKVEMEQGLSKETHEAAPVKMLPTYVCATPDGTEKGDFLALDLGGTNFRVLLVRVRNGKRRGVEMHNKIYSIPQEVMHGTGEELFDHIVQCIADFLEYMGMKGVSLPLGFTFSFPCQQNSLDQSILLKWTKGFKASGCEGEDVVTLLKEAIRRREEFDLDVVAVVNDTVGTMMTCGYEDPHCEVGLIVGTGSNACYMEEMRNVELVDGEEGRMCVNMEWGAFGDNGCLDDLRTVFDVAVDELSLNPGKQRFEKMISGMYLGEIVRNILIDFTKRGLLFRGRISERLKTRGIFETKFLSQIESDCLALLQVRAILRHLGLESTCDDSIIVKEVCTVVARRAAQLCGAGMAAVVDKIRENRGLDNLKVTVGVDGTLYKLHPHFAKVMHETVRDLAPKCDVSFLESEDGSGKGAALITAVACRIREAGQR
Procedure, shortened: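 Hexokinase activity measured in supernatant of freshly prepared, centrifuged lysates of undifferentiated P19 cells. Buffer was 100 mM Tris-HCl pH 8.0 with 0.5 mM EDTA, 10 mM MgCl2, 2 mM glucose, 0.1 mM NADP and 0.1 U/ml G6PD. After 10 min preincubation at 37°C, 10 mM ATP was added to start the reaction. NADPH formation was followed at 340 nm. Four independent experiments, ≥4 repeats each.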

Row | Compound | Activity (P19 [3]) [%] | Activity (P19 [5]) [%] | Activity (P19 [10]) [%] | Activity (P19 [11]) [%] | Activity (P19 [13]) [%] | Activity (P19 [14]) [%] | Activity (P19 [15]) [%] | Activity (P19 [18]) [%] | Activity (P19 [19]) [%] | Activity (P19 [20]) [%] | Activity (P19 [22]) [%] | Activity (P19 [25]) [%] | also measured
1 | O=C(c1ccc2c(c1)C(=O)N(c1ccccc1O)C2=O)c1ccc2c(c1)C(=O)N(c1ccccc1O)C2=O | 99.7 | 105 | 103.5 | 103.6 | 93 | 102 | 95.6 | 99.4 | 105.3 | 106.5 | 101.2 | 79.8 | Activity (P19 [1]): 82.2%; Activity (P19 [2]): 129.9%; Activity (P19 [4]): 108.7%; Activity (P19 [6]): 111.1%; Activity (P19 [7]): 93.3%; Activity (P19 [8]): 86%; Activity (P19 [9]): 115.4%; Activity (P19 [12]): 168%; Activity (P19 [16]): 89.4%; Activity (P19 [17]): 108.3%; Activity (P19 [21]): 89.6%; Activity (P19 [23]): 117.8%; Activity (P19 [24]): 112%; Activity (P19 [26]): 97.8%; Activity (P19 [27]): 81.6%; Activity (P19 [28]): 81.9%
2 | O=C(c1ccc2c(c1)C(=O)N(c1nc[nH]n1)C2=O)c1ccc2c(c1)C(=O)N(c1nc[nH]n1)C2=O | 94 | 114 | 92.7 | 81.2 | 96 | 77.6 | 93.3 | 86.5 | 96.1 | 45.5 | 53.2 | 82 | 
3 | O=C(c1ccc2c(c1)C(=O)N(c1c[nH]c(=O)[nH]c1=O)C2=O)c1ccc2c(c1)C(=O)N(c1c[nH]c(=O)[nH]c1=O)C2=O | 103.2 | 116.3 | 113.8 | 115.2 | 88.2 | 99.4 | 95.8 | 105 | 105.3 | 97.4 | 109.6 | 90.8 | 
4 | OC[C@H]1OC(O)C[C@@H](O)[C@@H]1O (some centres not stated) | 91.2 | 90.5 | 100.1 | 120.4 | 93.6 | 99.6 | 90.5 | 94.4 | 101.7 | 103.8 | 101.3 | 97.4 | inhibition [29]: Active
5 | O=C(c1ccc2c(c1)C(=O)N(CCO)C2=O)c1ccc2c(c1)C(=O)N(CCO)C2=O | 107.8 | 113.3 | 101.5 | 83.9 | 108.4 | 92.4 | 96.2 | 99.4 | 103.7 | 106.7 | 113.8 | 80.5 | 
6 | O=C(c1ccc2c(c1)C(=O)N(c1ccc(O)cc1)C2=O)c1ccc2c(c1)C(=O)N(c1ccc(O)cc1)C2=O | 74.4 | 96.2 | 88.5 | 90.2 | 48.5 | 81.8 | 86.7 | 93.8 | 87.4 | 86.8 | 79.9 | 30.9 | Activity (P19 [1]): 176.1%; Activity (P19 [2]): 72.5%; Activity (P19 [4]): 72.1%; Activity (P19 [6]): 75.8%; Activity (P19 [7]): 136.6%; Activity (P19 [8]): 118.8%; Activity (P19 [9]): 78.4%; Activity (P19 [12]): 113.2%; Activity (P19 [16]): 144.7%; Activity (P19 [17]): 106.6%; Activity (P19 [21]): 206.6%; Activity (P19 [23]): 110.6%; Activity (P19 [24]): 65.8%; Activity (P19 [26]): 138%; Activity (P19 [27]): 116.7%; Activity (P19 [28]): 93%
7 | O=C(c1ccc2c(c1)C(=O)N(CCCO)C2=O)c1ccc2c(c1)C(=O)N(CCCO)C2=O | 98.1 | 100.1 | 105 | 106 | 97.9 | 101.5 | 110.6 | 98.1 | 101.1 | 100 | 100 | 94.7 | 
